Source: PubChem BioAssay
This is a sample that favours compounds with a hit; in the whole collection about 1.5% have one here.
HCV core dimer: HCV core protein dimerization inhibition; TR-FRET GST/Flag-core106 dimerization, 1536-well; hit rate 0.33% among 300,000; inhibition, % at 5 µM; AID 1899;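 active means inhibition above the mean of all tested compounds plus 3 SD, set per screening campaign, cut at about 45% in these data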
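Assay system: Tagged HCV core106 pair (GST and Flag) | Buffer or medium: KF-containing HEPES buffer, pH 7.45, DTT, CHAPS, BSA | Also added: Eu donor and XL665 acceptor anti-tag antibodies | Dosing: One concentration, 5 µM, in 0.5% DMSO | Timing: 4 h at 22.5 °C | Technique: TR-FRET 671 and 617 nm emission | Repeats: Singlicate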
FID counter: displaces DNA intercalator in HCV helicase counter-screen; inhibition, % at 7.9 µM; DNA fluorescent intercalator displacement, fluorescence; hit rate 0.17% among 290,000; in the data active means inhibition above about 37%;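 further: 0% = vehicle and 100% = reference compound; higher means more ethidium bromide displaced from hairpin DNA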
MEX-5 binding: C. elegans MEX-5 TCR-2 RNA binding activity. activity score (negative = inhibition of binding), % at 10 µM. Q9XUB2. MEX-5/FITC-TCR2 RNA binding, fluorescence polarization; hits give low values. AID 1832. hit rate 0.38% among 300,000;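 active means inhibition past about -25% in most replicates, and total fluorescence under double the plate's negative control median, limit read from the data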;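 further: 0% = DMSO and -100% = 5 µM competing unlabeled TCR2 RNA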
NRP1-CendR mod: NRP-1/CendR interaction modulation. inhibition, % at 25 µM. hit rate 0.85% among 360,000. FAM-RPARPAR peptide binding to NRP-1, fluorescence polarization. O14786;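 active means inhibition or corrected inhibition above about 18%, plus a signal ratio from 0.5 to 1.5, limit read from the data, passing the limit was not always enough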
The depositor's hits bear a star.

For CCOc1ccc(Nc2nc(NCC3CCCO3)c3ccccc3n2)cc1 (stereo unspecified) the results were HCV core dimer -5, FID counter 39*, MEX-5 binding 0 and NRP1-CendR mod 12.
Screening CC(C)C[C@@H]1Cc2[nH]c(=S)[nH]c(=O)c2[C@H](C)O1 returned NRP1-CendR mod 5.
For O=c1ccc2cc3c4c(c2o1)CCCN4CCC3 the results were HCV core dimer 14, FID counter 1, MEX-5 binding inconclusive and NRP1-CendR mod 72.
Screening CCCC1=NN2C(=N)/C(=C\c3ccc(SCc4ccco4)o3)C(=O)N=C2S1 returned HCV core dimer 71*, FID counter -29, MEX-5 binding -16 and NRP1-CendR mod -239.
`Cc1ccc(S(=O)(=O)c2ncccc2[N+](=O)[O-])cc1` gave HCV core dimer 0, FID counter -2, MEX-5 binding 0 and NRP1-CendR mod -2.
`COc1ccc(NC(=O)C2(C)CCN2C(=O)CC2CCCC2)cc1OC` (stereo unspecified) gave NRP1-CendR mod 1.
For CCn1nc([N+](=O)[O-])c(C(C#N)c2nc3cc(C(F)(F)F)ccc3s2)c(Cl)c1=O (stereo unspecified) the results were HCV core dimer 3, FID counter 1, MEX-5 binding -6 and NRP1-CendR mod 26*.
For O=C(NCc1ccccn1)c1ccc(NS(=O)(=O)c2ccccc2)cc1 the results were HCV core dimer 0, FID counter -8, MEX-5 binding -1 and NRP1-CendR mod 22*.
`O=C(Nc1ccc(Cl)cc1)[C@@H]1[C@@H]2C(=O)N(c3ccc4ccccc4c3)C(=O)[C@@H]2[C@H]2C=CC=NN21` gave HCV core dimer 60*, FID counter -11, MEX-5 binding 1 and NRP1-CendR mod -3.
Screening O=C(Nc1ccc(F)cc1F)c1ccccc1-c1ccccc1 returned HCV core dimer -6, FID counter -9, MEX-5 binding 2 and NRP1-CendR mod 31*.
Screening N=c1c(S(=O)(=O)c2ccc(Cl)cc2)cc2c(=O)n3ccccc3nc2n1C1CCCCC1 returned HCV core dimer 12, FID counter 1, MEX-5 binding -46* and NRP1-CendR mod 101.
Screening O=C(CCC(=O)Nc1ccccc1Cl)NN=C1CCCC1 returned FID counter -17 and NRP1-CendR mod 22*.
`CC1CCCC(C)N1C(=O)COC(=O)c1ccc(F)c(S(=O)(=O)N2CCOCC2)c1` (stereo unspecified) gave HCV core dimer -3, FID counter -17, MEX-5 binding 0 and NRP1-CendR mod 23*.
Screening COc1cc(C2c3cc4c(cc3OC(NNC(N)=O)C2C)OCO4)cc(OC)c1OC (stereo unspecified) returned NRP1-CendR mod 8.
`CC(C)Nc1nc(Nc2ccc(Cl)cc2F)c2sccc2n1` gave NRP1-CendR mod -2.
O=C(Nc1ccc(N2CCN(c3ccc(O)cc3)CC2)cc1)Oc1ccccc1 was read as HCV core dimer 59*, FID counter 6, MEX-5 binding -5 and NRP1-CendR mod -1.
`O=C(N[C@H](CO)c1ccccc1)[C@H]1O[C@@H](n2ccc(=O)[nH]c2=O)[C@H](O)[C@@H]1O` gave NRP1-CendR mod -5.
Screening Cc1c(C(=O)OCc2ccccc2)[nH]c2c1C(=O)CC(c1ccco1)C2 (stereo unspecified) returned HCV core dimer 51*, FID counter -12, MEX-5 binding 0 and NRP1-CendR mod -14.
Screening Cn1c(N)c(S(=O)(=O)N2CCN(c3ccccc3Cl)CC2)c(=O)n(C)c1=O returned HCV core dimer 11, FID counter -25, MEX-5 binding 4 and NRP1-CendR mod 27*.
Screening O=c1[nH]cnc2c1ncn2C1CCC(CO)O1 (stereo unspecified) returned NRP1-CendR mod 13.
`Cc1nc(S/C(=C/c2ccc(-c3ccc(Cl)cc3)o2)C(=O)O)n[nH]1` gave HCV core dimer -2, FID counter -7, MEX-5 binding 1 and NRP1-CendR mod 36*.
Clc1ccc(C2CC(c3cccs3)n3ncnc3N2)cc1 (stereo unspecified) was read as HCV core dimer -2, FID counter -25, MEX-5 binding -3 and NRP1-CendR mod 11.
For Cc1c([N+](=O)[O-])cc(N2C(=O)C=CC2=O)cc1[N+](=O)[O-] the results were NRP1-CendR mod -8.
For CCOc1ccccc1NC1=C(Cl)C(=O)N(c2ccc(OC)cc2)C1=O the results were HCV core dimer 12, FID counter -3, MEX-5 binding -1 and NRP1-CendR mod 5.
Screening Cc1cccc(N2CCN(C(=O)CSc3ccsc3[N+](=O)[O-])CC2C)c1 (stereo unspecified) returned HCV core dimer 57*, FID counter -5, MEX-5 binding 2 and NRP1-CendR mod -1.
